# HIF activator – HIF pathway transcriptional activation. U2OS HRE-luciferase reporter, luminescence; normalized: DMSO 0%, desferrioxamine 100%. activation, % at 7.5 µM (by protocol). 0.32% of 300,000 active. AID 1910;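 active means mean activation of at least 10% of the iron chelator positive control signal, with at least half of replicates also reaching 10%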
# CSC inhib – cancer stem cell inhibition; inhibition, % at 7.5 µM; cancer stem cell-like cells viability, luminescence; 1.1% of 300,000 active; in the data active means inhibition above about 75%; tested in HMLE shEcad cells
# Beta apoptosis – beta cell apoptosis inhibition | INS-1E cytokine-induced death, ATP luminescence, 48 h; percent of positive-control rescue, neutral wells zero | protection from apoptosis, % (test concentration not listed) | 0.8% of 300,000 active | AID 435005;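 active means Every replicate reaches about 75%, or at least half do and their mean reaches it too, limit read from the data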;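 further: 0% = cytokine-treated negative control wells and 100% = positive control rescue; higher means more ATP so stronger rescue from cytokine killing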
# T cruzi repl – T. cruzi replication inhibition; T. cruzi beta-gal in NIH3T3, luminescence, 90 h; inhibition, % (test concentration not listed); 1.4% of 300,000 active;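 active means mean inhibition across valid replicates above about 55%, limit read from the data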;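 further: signal also drops with host cell toxicity which is not excluded here; 0% = plate median of DMSO wells and 100% = zero luminescence signal; higher percent means less beta-gal luminescence so fewer parasites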
#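 Incubation – ≥90 h infection period, 3 h prior cell attachment · System – NIH/3T3 fibroblasts plus reporter T. cruzi · Doses – compound pinned at 50 nL/well, DMSO · Read-out basis – percent inhibition of parasite-derived β-gal signal · Signal – luminescent β-galactosidase signal after 60 min lysis · Also added – 5000 T. cruzi trypomastigotes/well · Medium – Low-serum DMEM with 2% FBS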
# PfHsp90 set2 – reduces growth (ATP signal) of yeast expressing P. falciparum Hsp90 | S. cerevisiae expressing PfHsp90, BacTiter-Glo ATP, 48 h; yeast lacking PDR1 and PDR3 efflux regulators | inhibition, % at 9.4 µM | 0.32% of 310,000 active;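 active means every replicate shows inhibition above about 80%, whatever the replicate mean, limit read from the data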;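 further: 0% = DMSO neutral controls and 100% = 20 µM radicicol positive controls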
# SKKanGAS inh – inhibitors of SKKanGAS S. pyogenes growth in kanamycin (SK-promoter or general growth effect) | inhibition, % at 7.5 µM | BacTiter-Glo, 6 h | 1.3% of 300,000 active | AID 1662;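 active means mean replicate score, as percent of positive control median, at least 50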;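 further: strain carries kanamycin resistance gene driven by streptokinase promoter and grows in 40 µg/ml kanamycin; loss of luminescence reflects streptokinase promoter inhibition or plain growth inhibition; 0% = median of DMSO wells and 100% = positive control at its reference dose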
# Starred values were filed as active, the others as inactive; ? = inconclusive; · = no result shown. A selection: hits, their analogues and other compounds. The true share with any hit is near 3.6%.
SMILES,HIF activator,CSC inhib,Beta apoptosis,T cruzi repl,PfHsp90 set2,SKKanGAS inh
Cc1ccc(C2C(C(=O)c3cc4ccccc4o3)=C(O)C(=O)N2c2cc(C)on2)cc1 (stereo not drawn),0.2,-8.7,-1.9,-15.4,8.9,58.7*
c1cc2c3c(cccc3c1)-c1cnccc1-2,·,·,·,·,-14.4,·
CCCCCCCCCCCCCCCC(=O)Nc1ccn(C2OC(CO)C(O)C2O)c(=O)n1 (stereo not drawn),·,·,·,·,-52.0,·
CC(C)(C)c1ccc(NC(=O)N2CCN(c3ccc([N+](=O)[O-])cn3)CC2)cc1,0.0,26.8,16.8,3.5,2.3,26.7
Cc1ccc(N/N=C(\C#N)C(N)=S)c(C)c1,0.2,41.9,-3.8,11.3,100.7*,59.9*
COc1ccc(OC)c(-c2csc(NC(=O)c3ccc(F)cc3)n2)c1,2.7,85.7*,10.6,-3.0,5.0,8.4
O=C(/C=C/c1ccc2c(c1)OCO2)Nc1nc(-c2ccccc2)cs1,0.5,98.5*,·,13.8,-13.3,38.1
O=C(Nc1nc(-c2cc(F)ccc2F)cs1)c1ccccn1,5.7,42.7,11.2,-15.7,-31.1,?
O=C(Nc1ncc(Cc2ccccc2)s1)C1=NCCN1,-0.8,0.7,-4.9,-4.0,·,-10.6
C[C@@H]1CN([C@H](C)CO)C(=O)c2cccc(NS(=O)(=O)c3ccccc3)c2O[C@H]1CN(C)C,·,·,-10.7,·,0.5,·
CSCCC(NS(=O)(=O)c1cccc(C(F)(F)F)c1)C(=O)N(C)CCOc1ccc(Cl)cc1 (stereo not drawn),-0.7,9.1,·,26.2,-33.3,9.7
Cc1ccc(Nc2cc(C)nn2-c2nc(C)cc(C)n2)cc1,-0.4,16.2,54.5,37.0,-25.2,100.5*
CC1CN(CC(O)COC(c2ccc(Cl)cc2)c2ccc(Cl)cc2)CC(C)O1 (stereo not drawn),-0.4,26.0,106.1*,29.5,7.3,-2.9
O=C(O)c1cc(N/N=C/c2c(O)ccc3ccccc23)ccc1Cl,1.8,10.7,-10.2,-10.8,-56.2,10.0
COc1cccc(OC)c1C(=O)Nc1ccc2c(c1)N(S(=O)(=O)c1cccs1)CCC2,-0.6,5.1,9.7,20.0,0.6,-7.5
Cc1[nH]n(C(C)(C)C)c(=O)c1Sc1ccc(Cl)cc1,-0.4,2.8,-12.9,61.0*,·,-2.9
NC(=O)C1CCN(C(=O)CCC(=O)c2cccs2)CC1,·,·,3.1,·,15.5,·
COc1ccc(C(=O)Nc2ccnn2C2CCN(C(C)CSC)CC2)cc1 (stereo not drawn),-0.8,-7.0,-5.9,29.5,-11.4,9.0
CCC(=O)NNc1nc2c(C)cc(C)cc2s1,0.1,-2.1,1.2,-16.5,-6.9,-7.5
Cc1cc(C)c(C)c(S(=O)(=O)N2CCN(c3ccc(O)cc3)CC2)c1C,-13.3,84.6*,-8.3,6.6,-41.3,-0.6
O=S(=O)(Cc1cc(NCc2ccccc2)nc(-c2ccccn2)n1)c1ccccc1,-1.1,9.5,·,27.3,-17.9,56.3*
O=C(Nc1cccc(Cl)c1N1CCCC1)c1cc2ccccc2o1,1.1,74.0,8.5,29.8,11.4,73.1*
COc1cc(/C=N/NC(=O)c2cc(-c3c(C)nn(-c4ccccc4)c3C)n[nH]2)ccc1O,2.5,9.2,34.7,-15.2,-4.5,87.5*
COc1cc(OC)cc(C(=O)NNC(=S)NC(=O)c2cccnc2)c1,0.5,15.8,6.0,-9.2,-2.4,16.1
Cc1ccc(S(=O)(=O)N2CCCC(C(=O)NCCC(C)C)C2)cc1 (stereo not drawn),-0.4,-2.6,1.4,1.4,-24.4,0.6
SMILES,HIF activator,CSC inhib,Beta apoptosis,T cruzi repl,PfHsp90 set2,SKKanGAS inh
CCn1c(C)nc2cc(-c3nc4n(n3)Cc3ccccc3-4)ccc21,-6.2,92.2*,71.4,11.3,55.0,64.9*
O=C(NC1CC1)C1CCN(c2ncnc3c2sc2cccc(F)c23)CC1,-0.1,-4.5,0.2,10.7,3.7,-5.7
COc1ccccc1NC(=O)/C=C1\SCC(=O)N1C,-0.8,-3.4,0.5,70.8*,3.0,1.0
FC(F)(F)c1nnc(-c2ccccc2)nc1Sc1ccc(Cl)cc1,1.6,80.5*,63.4,39.4,-6.6,26.9
CC(=O)C(=Nc1ccc(Cl)cc1Cl)NNc1cccc(Cl)c1,1.6,-11.8,4.3,46.1,-21.4,52.2*
COCCNC(=O)C1CC(c2ccc(C(F)(F)F)cc2)=NO1 (stereo not drawn),-0.2,-2.2,-8.8,-27.6,·,-2.0
CCOc1ccc(C2C(C(=O)c3ccco3)=C(O)C(=O)N2CCCn2ccnc2)cc1OC (stereo not drawn),0.8,-10.2,·,-18.2,3.3,-8.4
O=C(CCC1CCCN(C(=O)c2cc3ccccc3o2)C1)NCc1ccc(F)c(F)c1 (stereo not drawn),2.3,-2.8,-0.1,-7.1,-14.5,-5.0
O=C(N/N=C1/C(=O)c2cccc3cccc1c23)c1ccc(Cl)cc1,0.3,38.2,26.7,30.2,-57.4,99.8*
CC(C)=CCC[C@](C)(O[C@@H]1O[C@H](CO[C@@H]2OC[C@@H](O)[C@H](O)[C@H]2O)[C@@H](O)[C@H](O)[C@H]1O)C1CC[C@]2(C)C1[C@H](O)CC1[C@@]3(C)CC[C@H](O[C@@H]4O[C@H](CO)[C@@H](O)[C@H](O)[C@H]4O)C(C)(C)C3CC[C@]12C (stereo partly drawn),·,·,-0.6,·,-8.8,·
O=C(NCC1CCN(c2ccc(S(=O)(=O)N3CCOCC3)cc2)CC1)Nc1ccccc1F,0.6,13.6,-7.0,-8.5,-23.1,3.0
NS(=O)(=O)c1ccc(N/C=C\C(=O)c2ccc(F)cc2)cc1,1.8,-2.5,-5.7,-5.8,-7.6,0.1
CCOc1ccc(S(=O)(=O)NCc2ccccn2)c(C)c1C,1.1,-12.2,·,0.3,93.2*,0.2
Cc1cc(Cl)c(OCCCNCc2ccccc2)c(Br)c1,0.0,37.4,12.8,56.2*,8.4,2.8
CC(C)CCc1noc(CN(C)CC2CCN(Cc3ccccc3)CC2)n1,-0.6,21.4,0.2,55.0*,-25.8,-1.1
COC(=O)c1c(NC(=O)c2ccccc2)sc2c1CC(C)(C)OC2,4.2,79.8*,-1.9,-17.1,-1.6,-3.1
Cc1ccccc1C(=O)N1CCN(c2ccc(NC(=O)c3ccc([N+](=O)[O-])o3)cc2)CC1,-2.1,90.9*,21.9,58.0*,10.6,19.2
COc1ccc(-c2[nH]n(-c3ccc([N+](=O)[O-])cc3)c(=O)c2C=NCc2ccc(F)cc2)cc1,0.2,-1.8,0.8,-6.5,-4.4,8.4
Cc1ccc(C)c(N(CC(=O)Nc2ccc(-c3nc4ccc(C)cc4s3)cc2)S(C)(=O)=O)c1,1.6,70.1,1.1,65.4*,-6.0,17.1
C/C(CC(=O)Nc1ccccn1)=N\NC(=O)c1ccc([N+](=O)[O-])cc1Cl,0.0,-12.9,-7.5,-4.1,0.3,28.8
Cc1sc(NC(=O)c2ccco2)c(CN2CCC(C)CC2)c1C,51.0*,25.8,-3.3,21.1,-10.0,4.0
CCCCN(C(=O)CCN1C(=O)C2CC=CCC2C1=O)c1c(N)n(CCCC)c(=O)[nH]c1=O (stereo not drawn),·,·,·,·,9.0,·
CCCN(C(=O)Cc1coc2cc(OC)ccc12)C1CCS(=O)(=O)C1 (stereo not drawn),·,-9.2,-9.3,·,17.3,·
COc1ccc(Cl)cc1C(=O)C1CCCN(Cc2cnc(N3CCOCC3)s2)C1 (stereo not drawn),0.2,-7.2,·,71.6*,-23.8,-1.3
